This note sets out measurements from ChEMBL document CHEMBL2417369, “Synthesis and evaluation of heteroaryl substituted diazaspirocycles as scaffolds to probe the ATP-binding site of protein kinases” (Bioorg Med Chem, 2013).

Molecules are shown by their SMILES.

For experiment [1], the target named is Proto-oncogene tyrosine-protein kinase Src (Homo sapiens, UniProt P12931). Description: Inhibition of SRC (unknown origin) by microfluidic mobility shift assay.
For experiment [2], the target named is Tyrosine-protein kinase Lck (Homo sapiens, UniProt P06239). Description: Inhibition of LCK (unknown origin) by microfluidic mobility shift assay.
Experiment [3] is described as follows: Inhibition of MAPK (unknown origin) by microfluidic mobility shift assay. Also noted: species or system Homo sapiens.
For experiment [4], the target named is Serine/threonine-protein kinase D2 (Homo sapiens, UniProt Q9BZL6). Description: Inhibition of PKD2 (unknown origin) by microfluidic mobility shift assay.
Serine/threonine-protein kinase D2, sequence (Q9BZL6 whole entry): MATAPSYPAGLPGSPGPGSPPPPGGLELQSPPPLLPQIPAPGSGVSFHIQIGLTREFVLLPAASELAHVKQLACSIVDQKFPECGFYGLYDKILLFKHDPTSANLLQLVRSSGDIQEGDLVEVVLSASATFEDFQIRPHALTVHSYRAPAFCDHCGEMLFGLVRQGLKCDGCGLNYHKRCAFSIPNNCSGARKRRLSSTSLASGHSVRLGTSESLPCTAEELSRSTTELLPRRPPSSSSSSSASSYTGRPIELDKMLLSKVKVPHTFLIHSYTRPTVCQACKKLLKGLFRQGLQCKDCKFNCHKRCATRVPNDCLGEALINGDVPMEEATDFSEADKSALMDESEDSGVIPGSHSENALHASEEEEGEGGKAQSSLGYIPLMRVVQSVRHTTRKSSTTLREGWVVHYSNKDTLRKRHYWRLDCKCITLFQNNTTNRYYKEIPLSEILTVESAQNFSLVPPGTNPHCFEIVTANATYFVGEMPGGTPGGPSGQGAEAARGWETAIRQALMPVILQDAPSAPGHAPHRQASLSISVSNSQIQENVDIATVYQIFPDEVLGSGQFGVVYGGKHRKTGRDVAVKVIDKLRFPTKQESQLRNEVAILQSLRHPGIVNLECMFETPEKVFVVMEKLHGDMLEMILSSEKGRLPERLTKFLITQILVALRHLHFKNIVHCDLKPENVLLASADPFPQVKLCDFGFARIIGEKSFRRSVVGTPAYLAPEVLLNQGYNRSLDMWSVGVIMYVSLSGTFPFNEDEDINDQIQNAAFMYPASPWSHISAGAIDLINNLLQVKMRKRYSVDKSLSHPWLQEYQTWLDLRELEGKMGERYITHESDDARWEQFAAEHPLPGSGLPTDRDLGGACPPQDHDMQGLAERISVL
Experiment [5] deals with MAP kinase-activated protein kinase 5 (Homo sapiens, UniProt Q8IW41). Description: Inhibition of PRAK (unknown origin) by microfluidic mobility shift assay.
The target in experiment [6] is Hepatocyte growth factor receptor (Homo sapiens, UniProt P08581). Description: Inhibition of MET (unknown origin) by microfluidic mobility shift assay.
Experiment [7] addresses Tyrosine-protein kinase Fyn (Homo sapiens, UniProt P06241). Description: Inhibition of FYN (unknown origin) by microfluidic mobility shift assay.
The target of experiment [8] is RAC-alpha serine/threonine-protein kinase (Homo sapiens, UniProt P31749). Description: Inhibition of AKT1 (unknown origin) by microfluidic mobility shift assay.
RAC-alpha serine/threonine-protein kinase, sequence (P31749 whole entry): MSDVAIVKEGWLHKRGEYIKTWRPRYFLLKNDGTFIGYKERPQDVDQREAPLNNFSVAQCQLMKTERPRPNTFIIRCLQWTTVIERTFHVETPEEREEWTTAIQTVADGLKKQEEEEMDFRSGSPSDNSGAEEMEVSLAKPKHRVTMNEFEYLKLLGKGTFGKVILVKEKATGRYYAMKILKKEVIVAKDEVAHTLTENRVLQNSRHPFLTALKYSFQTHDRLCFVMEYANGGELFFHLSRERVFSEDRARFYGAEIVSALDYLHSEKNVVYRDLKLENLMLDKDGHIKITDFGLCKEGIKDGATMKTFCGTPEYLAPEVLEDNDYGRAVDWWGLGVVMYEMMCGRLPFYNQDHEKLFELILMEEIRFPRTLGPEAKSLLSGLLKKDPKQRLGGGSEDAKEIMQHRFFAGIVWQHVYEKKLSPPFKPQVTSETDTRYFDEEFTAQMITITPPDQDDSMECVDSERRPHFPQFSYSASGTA
For experiment [9], the target named is Glycogen synthase kinase-3 beta (Homo sapiens, UniProt P49841). Description: Inhibition of GSK3beta (unknown origin) by microfluidic mobility shift assay.
Glycogen synthase kinase-3 beta, sequence (P49841 whole entry, canonical isoform): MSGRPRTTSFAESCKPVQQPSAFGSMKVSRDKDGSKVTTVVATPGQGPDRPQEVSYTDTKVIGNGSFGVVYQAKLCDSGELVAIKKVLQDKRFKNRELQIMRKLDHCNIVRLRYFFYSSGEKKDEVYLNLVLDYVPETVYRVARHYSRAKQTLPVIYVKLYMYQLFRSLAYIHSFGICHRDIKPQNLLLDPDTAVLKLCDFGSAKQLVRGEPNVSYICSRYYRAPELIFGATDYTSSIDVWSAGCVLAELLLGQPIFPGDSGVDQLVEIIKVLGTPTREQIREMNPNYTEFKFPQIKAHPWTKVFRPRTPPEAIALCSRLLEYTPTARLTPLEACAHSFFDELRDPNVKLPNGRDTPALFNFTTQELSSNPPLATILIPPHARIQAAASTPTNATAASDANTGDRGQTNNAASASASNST
The target of experiment [10] is Casein kinase I isoform delta (Homo sapiens, UniProt P48730). Description: Inhibition of CK1delta (unknown origin) by microfluidic mobility shift assay.
The target of experiment [11] is Mitogen-activated protein kinase 3 (Homo sapiens, UniProt P27361). Description: Inhibition of ERK1 (unknown origin) by microfluidic mobility shift assay.
Mitogen-activated protein kinase 3, sequence (P27361 whole entry): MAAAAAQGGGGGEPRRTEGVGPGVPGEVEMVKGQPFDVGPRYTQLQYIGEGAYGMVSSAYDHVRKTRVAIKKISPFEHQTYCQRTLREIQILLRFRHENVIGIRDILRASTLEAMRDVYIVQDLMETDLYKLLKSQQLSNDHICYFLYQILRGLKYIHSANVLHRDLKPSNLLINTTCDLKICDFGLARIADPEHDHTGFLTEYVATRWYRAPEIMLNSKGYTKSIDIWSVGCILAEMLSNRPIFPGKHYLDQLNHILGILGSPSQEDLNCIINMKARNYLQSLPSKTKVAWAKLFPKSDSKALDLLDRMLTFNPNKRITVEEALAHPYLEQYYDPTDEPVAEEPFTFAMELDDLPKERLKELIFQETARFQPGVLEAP
For experiment [12], the target named is Tyrosine-protein kinase ABL1 (Homo sapiens, UniProt P00519). Description: Inhibition of ABL (unknown origin) by microfluidic mobility shift assay.
The target of experiment [13] is Protein kinase C zeta type (Homo sapiens, UniProt Q05513). Description: Inhibition of PKCzeta (unknown origin) by microfluidic mobility shift assay.
The target of experiment [14] is Ribosomal protein S6 kinase alpha-5 (Homo sapiens, UniProt O75582). Description: Inhibition of MSK1 (unknown origin) by microfluidic mobility shift assay.
Ribosomal protein S6 kinase alpha-5, sequence (O75582 whole entry): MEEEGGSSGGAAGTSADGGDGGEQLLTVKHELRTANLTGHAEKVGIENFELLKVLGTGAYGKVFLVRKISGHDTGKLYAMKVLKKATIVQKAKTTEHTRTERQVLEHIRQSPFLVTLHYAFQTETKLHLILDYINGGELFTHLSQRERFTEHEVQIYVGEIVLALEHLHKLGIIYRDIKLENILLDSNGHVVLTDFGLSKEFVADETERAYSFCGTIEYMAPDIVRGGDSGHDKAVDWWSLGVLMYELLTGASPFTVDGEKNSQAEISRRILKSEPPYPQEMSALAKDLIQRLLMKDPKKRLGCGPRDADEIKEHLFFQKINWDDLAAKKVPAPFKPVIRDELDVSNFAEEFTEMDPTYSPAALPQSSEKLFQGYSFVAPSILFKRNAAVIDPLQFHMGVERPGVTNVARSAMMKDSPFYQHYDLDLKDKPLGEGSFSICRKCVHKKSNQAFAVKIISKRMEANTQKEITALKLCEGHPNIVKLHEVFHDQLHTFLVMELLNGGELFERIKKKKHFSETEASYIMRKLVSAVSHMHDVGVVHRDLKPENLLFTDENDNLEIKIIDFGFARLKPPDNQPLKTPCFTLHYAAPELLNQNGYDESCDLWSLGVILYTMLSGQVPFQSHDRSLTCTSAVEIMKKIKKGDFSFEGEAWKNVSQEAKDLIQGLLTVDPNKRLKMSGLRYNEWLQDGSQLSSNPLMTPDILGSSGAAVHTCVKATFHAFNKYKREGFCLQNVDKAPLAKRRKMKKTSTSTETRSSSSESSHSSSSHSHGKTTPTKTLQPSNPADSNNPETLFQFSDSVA
Experiment [15] addresses Tyrosine-protein kinase Lyn (Homo sapiens, UniProt P07948). Description: Inhibition of LYN (unknown origin) by microfluidic mobility shift assay.
Experiment [16] has as its target Mitogen-activated protein kinase 1 (Homo sapiens, UniProt P28482). Description: Inhibition of ERK2 (unknown origin) by microfluidic mobility shift assay.
The target of experiment [17] is RAC-beta serine/threonine-protein kinase (Homo sapiens, UniProt P31751). Description: Inhibition of AKT2 (unknown origin) by microfluidic mobility shift assay.
Experiment [18] addresses Calcium/calmodulin-dependent protein kinase type II subunit beta (Homo sapiens) (UniProt Q13554). Description: Inhibition of CAMK2beta (unknown origin) at 30 uM by microfluidic mobility shift assay relative to control. Put shortly:
(§1)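 Single-point screen at 30 µM test compound across a 24-kinase panel in a microfluidic assay format. ATP was set near each enzyme's Km,[ATP]. […] The pan-AGC inhibitor H-89 served as an internal control on every assay plate.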

Experiment [19] concerns the target T1, Serine/threonine-protein kinase D3 (Homo sapiens) (UniProt O94806).
T1 sequence (whole entry): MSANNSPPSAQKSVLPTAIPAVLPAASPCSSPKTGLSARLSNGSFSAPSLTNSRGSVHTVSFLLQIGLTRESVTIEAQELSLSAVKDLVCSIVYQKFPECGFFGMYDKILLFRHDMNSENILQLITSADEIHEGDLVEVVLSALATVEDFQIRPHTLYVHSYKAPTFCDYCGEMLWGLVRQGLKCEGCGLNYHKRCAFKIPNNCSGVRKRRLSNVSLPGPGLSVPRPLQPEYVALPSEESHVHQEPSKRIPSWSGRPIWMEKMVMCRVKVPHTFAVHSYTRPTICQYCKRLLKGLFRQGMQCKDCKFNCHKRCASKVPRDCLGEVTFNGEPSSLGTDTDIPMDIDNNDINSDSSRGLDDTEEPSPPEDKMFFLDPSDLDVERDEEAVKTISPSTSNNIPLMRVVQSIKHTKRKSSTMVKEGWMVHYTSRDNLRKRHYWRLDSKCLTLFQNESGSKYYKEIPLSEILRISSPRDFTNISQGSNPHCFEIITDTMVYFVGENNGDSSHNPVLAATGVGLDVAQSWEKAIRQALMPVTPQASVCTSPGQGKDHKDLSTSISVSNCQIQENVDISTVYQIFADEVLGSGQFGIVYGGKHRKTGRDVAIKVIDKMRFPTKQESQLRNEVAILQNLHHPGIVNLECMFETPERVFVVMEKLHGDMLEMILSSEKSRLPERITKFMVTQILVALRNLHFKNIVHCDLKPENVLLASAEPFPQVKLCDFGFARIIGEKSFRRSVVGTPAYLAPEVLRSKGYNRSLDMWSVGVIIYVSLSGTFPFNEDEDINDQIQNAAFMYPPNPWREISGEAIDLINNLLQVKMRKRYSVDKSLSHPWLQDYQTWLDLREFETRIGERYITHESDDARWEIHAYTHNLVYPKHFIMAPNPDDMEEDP
Description: Inhibition of PKD3 (unknown origin) at 30 uM by microfluidic mobility shift assay relative to control. The essentials: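 Single-point screen against a 24-kinase panel in a commercial microfluidic assay format. Compounds were tested at 30 µM, with ATP at approximately the Km,[ATP] of each enzyme. H-89 was included on each assay plate as an internal control.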

The target in experiment [20] is T2, Calcium/calmodulin-dependent protein kinase type IV (Homo sapiens) (UniProt Q16566).
T2 sequence (whole entry): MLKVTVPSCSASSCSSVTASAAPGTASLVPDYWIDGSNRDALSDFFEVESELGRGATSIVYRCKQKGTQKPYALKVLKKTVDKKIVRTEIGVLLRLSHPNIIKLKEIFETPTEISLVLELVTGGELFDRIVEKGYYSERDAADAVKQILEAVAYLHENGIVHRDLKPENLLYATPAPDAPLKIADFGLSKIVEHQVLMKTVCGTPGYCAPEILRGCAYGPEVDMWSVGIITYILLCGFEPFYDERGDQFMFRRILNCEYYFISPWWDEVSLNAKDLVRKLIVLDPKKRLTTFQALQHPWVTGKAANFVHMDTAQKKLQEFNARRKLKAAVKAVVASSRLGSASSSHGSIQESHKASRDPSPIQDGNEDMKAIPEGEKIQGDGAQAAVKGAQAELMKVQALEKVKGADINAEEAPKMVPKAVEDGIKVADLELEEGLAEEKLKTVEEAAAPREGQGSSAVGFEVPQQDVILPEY
Description: Inhibition of CAMK4 (unknown origin) at 30 uM by microfluidic mobility shift assay relative to control. The essentials:
as §1

Experiment [21] addresses Protein kinase C alpha type (Homo sapiens) (UniProt P17252). Description: Inhibition of PKCalpha (unknown origin) at 30 uM by microfluidic mobility shift assay relative to control. Put shortly: as §1
In experiment [22] the target is Serine/threonine-protein kinase Chk2 (Homo sapiens, UniProt O96017). Description: Inhibition of CHK2 (unknown origin) by microfluidic mobility shift assay.
The target of experiment [23] is Ribosomal protein S6 kinase alpha-1 (Homo sapiens, UniProt Q15418). Description: Inhibition of RSK1 (unknown origin) by microfluidic mobility shift assay.

What is called IC50 is the concentration needed to halve the response being measured. As a reminder, the inhibition is the relative decrease from the control value, in per cent.

Calcium/calmodulin-dependent protein kinase type II subunit beta (Homo sapiens), sequence (Q13554 whole entry): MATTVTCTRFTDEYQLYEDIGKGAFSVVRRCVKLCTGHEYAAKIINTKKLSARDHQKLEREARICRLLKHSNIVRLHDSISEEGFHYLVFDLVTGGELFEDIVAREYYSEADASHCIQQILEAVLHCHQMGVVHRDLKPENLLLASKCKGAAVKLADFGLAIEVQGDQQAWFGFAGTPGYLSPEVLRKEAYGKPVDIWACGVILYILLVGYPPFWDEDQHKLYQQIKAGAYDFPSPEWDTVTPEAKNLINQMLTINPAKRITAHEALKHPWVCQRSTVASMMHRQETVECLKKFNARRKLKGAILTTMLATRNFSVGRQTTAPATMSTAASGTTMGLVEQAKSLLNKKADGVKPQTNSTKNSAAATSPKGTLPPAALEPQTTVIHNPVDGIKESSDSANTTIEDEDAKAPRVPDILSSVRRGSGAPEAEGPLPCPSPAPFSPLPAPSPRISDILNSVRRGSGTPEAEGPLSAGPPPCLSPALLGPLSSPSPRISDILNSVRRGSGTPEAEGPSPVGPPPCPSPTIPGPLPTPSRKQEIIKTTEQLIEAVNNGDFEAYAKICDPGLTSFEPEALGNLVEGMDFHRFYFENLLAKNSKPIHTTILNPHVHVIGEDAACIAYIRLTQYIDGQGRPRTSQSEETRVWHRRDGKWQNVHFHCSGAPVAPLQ
Tyrosine-protein kinase Lyn, sequence (P07948 whole entry): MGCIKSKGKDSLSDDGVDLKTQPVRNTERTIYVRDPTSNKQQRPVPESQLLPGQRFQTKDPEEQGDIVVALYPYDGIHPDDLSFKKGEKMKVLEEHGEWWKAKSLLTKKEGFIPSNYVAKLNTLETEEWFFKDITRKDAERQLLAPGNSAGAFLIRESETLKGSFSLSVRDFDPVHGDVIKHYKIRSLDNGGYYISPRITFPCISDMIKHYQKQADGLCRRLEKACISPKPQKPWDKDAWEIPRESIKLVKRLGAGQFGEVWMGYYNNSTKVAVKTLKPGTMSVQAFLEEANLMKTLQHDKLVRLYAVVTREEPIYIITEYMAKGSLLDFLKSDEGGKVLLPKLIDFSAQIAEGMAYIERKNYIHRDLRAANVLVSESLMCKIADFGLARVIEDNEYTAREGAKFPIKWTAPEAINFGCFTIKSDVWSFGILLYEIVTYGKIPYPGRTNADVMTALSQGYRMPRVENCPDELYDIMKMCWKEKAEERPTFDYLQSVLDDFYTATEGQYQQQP

As for `c1nc(N2CCC3(CCCNC3)CC2)c2nc[nH]c2n1`, the IC50 in experiment [1] is 18 µM; in [2] it was 20 µM; in [3], 19 µM; in [4] it was 1.3 µM; in experiment [5], 41 µM; in experiment [6], 183 µM. Also, the IC50 turned out to be 26 µM in experiment [7]; 1.6 µM in experiment [8]; 55 µM in [9]; 97 µM in experiment [10]; 37 µM in [11]; 7 µM in experiment [12]. For the same compound, the IC50 in experiment [13] amounted to 74 µM; in [14], 0.7 µM; in experiment [15], 14 µM; in [16] it was 38 µM; in experiment [17], 9.5 µM.

Consider `c1ccc(CC2CCC3(CCN(c4ncnc5[nH]cnc45)CC3)NC2)cc1` (racemic), for which the inhibition turned out to be 17% in experiment [18], 25% in experiment [19], 18% in [20] and 35% in experiment [21].

For `c1ccc(CC2CCNC3(CCN(c4ncnc5[nH]cnc45)CC3)C2)cc1` (racemic), the inhibition in [18] is 29%; in experiment [19] it was 81%; in [20], 14%; in experiment [21], 78%.

On to `c1nc(N2CCC3(CCCCN3)CC2)c2nc[nH]c2n1`, for which the IC50 in [1] came out at 150 µM; in experiment [2] it was 113 µM; in [3], 103 µM; in [22] it was 41 µM; in [4] it was 46 µM; in [5], 226 µM. The IC50 in experiment [7] was 158 µM; in [8], 14 µM; in experiment [9], 138 µM; in experiment [10], 238 µM; in experiment [11], 60 µM; in experiment [12], 126 µM. For the same compound, the IC50 was determined as 63 µM in [23]; 5.3 µM in experiment [14]; 178 µM in experiment [15]; 47 µM in [16]; 66 µM in experiment [17].

Consider `c1ccc(C2CCNC3(CCN(c4ncnc5[nH]cnc45)CC3)C2)cc1` (racemic), for which the inhibition in [18] was found to be 32%; in experiment [19] it was 53%; in experiment [20], 18%; in experiment [21], 59%.
